{"source": "ChEMBL document CHEMBL1140166", "about": "“Discovery of 1,4-substituted piperidines as potent and selective inhibitors of T-type calcium channels” (J Med Chem, 2008)", "key": {"[1]": {"test": "Dissociation constant, pKa of the compound", "assay_type": "physicochemical", "in_short": "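pKa was measured by potentiometric titration; calculated pKa values were also given from a pKa database.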"}, "[2]": {"test": "Cmax in Sprague-Dawley rat at 10 mg/kg, po", "assay_type": "ADME, organism-based", "parameters": "dose 10 mg/kg, route oral", "conditions": "in vivo"}, "[3]": {"test": "Cmax in Beagle dog at 3 mg/kg, po", "assay_type": "ADME, organism-based, Canis lupus familiaris", "parameters": "dose 3 mg/kg, route oral", "conditions": "in vivo"}, "[4]": {"test": "Oral bioavailability in Sprague-Dawley rat at 10 mg/kg", "assay_type": "ADME, organism-based", "conditions": "in vivo"}, "[5]": {"test": "Ratio of drug level from cerebrospinal fluid to plasma in rat at 10 mg/kg, po after 9 hrs", "assay_type": "ADME, organism-based, CSF/Plasma", "parameters": "dose 10 mg/kg, route oral", "in_short": "(§1)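 Rats given a single oral 10 mpk dose; brain, plasma and CSF levels measured; brain/plasma and CSF/plasma concentration ratios taken at 9 h after oral dosing.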"}, "[6]": {"test": "Plasma clearance in rhesus monkey at 1 mg/kg, iv", "assay_type": "ADME, organism-based, Macaca mulatta", "parameters": "dose 1 mg/kg, route intravenous"}, "[7]": {"test": "Oral bioavailability in rhesus monkey at 3 mg/kg", "assay_type": "ADME, organism-based, Macaca mulatta", "conditions": "in vivo"}, "[8]": {"test": "Plasma clearance in Beagle dog at 1 mg/kg, iv", "assay_type": "ADME, organism-based, Canis lupus familiaris", "parameters": "dose 1 mg/kg, route intravenous"}, "[9]": {"test": "Half life in rhesus monkey at 1 mg/kg, iv", "assay_type": "ADME, organism-based, Macaca mulatta", "parameters": "dose 1 mg/kg, route intravenous", "conditions": "in vivo"}, "[10]": {"test": "Oral bioavailability in Beagle dog at 3 mg/kg", "assay_type": "ADME, organism-based, Canis lupus familiaris", "conditions": "in vivo"}, "[11]": {"test": "AUC in Beagle dog at 3 mg/kg, po", "assay_type": "ADME, organism-based, Canis lupus familiaris", "parameters": "dose 3 mg/kg, route oral", "conditions": "plasma"}, "[12]": {"test": "AUC in Sprague-Dawley rat at 1 mg/kg, po", "assay_type": "ADME, organism-based", "parameters": "dose 1 mg/kg, route oral", "conditions": "plasma"}, "[13]": {"test": "AUC in Sprague-Dawley rat at 0.3 mg/kg, po", "assay_type": "ADME, organism-based", "parameters": "dose 0.3 mg/kg, route oral", "conditions": "plasma"}, "[14]": {"test": "Ratio of drug level from brain to plasma in rat at 10 mg/kg, po after 9 hrs", "assay_type": "ADME, organism-based", "parameters": "dose 10 mg/kg, route oral", "in_short": "as §1"}, "[15]": {"test": "AUC in rhesus monkey at 3 mg/kg, po", "assay_type": "ADME, organism-based, Macaca mulatta", "parameters": "dose 3 mg/kg, route oral", "conditions": "plasma"}, "[16]": {"test": "Plasma clearance in Sprague-Dawley rat at 2 mg/kg, iv", "assay_type": "ADME, organism-based", "parameters": "dose 2 mg/kg, route intravenous"}, "[17]": {"test": "Cmax in rhesus monkey at 3 mg/kg, po", "assay_type": "ADME, organism-based, Macaca mulatta", "parameters": "dose 3 mg/kg, route oral", "conditions": "in vivo"}, "[18]": {"test": "Cmax in Sprague-Dawley rat at 1 mg/kg, po", "assay_type": "ADME, organism-based", "parameters": "dose 1 mg/kg, route oral", "conditions": "in vivo"}, "[19]": {"test": "AUC in Sprague-Dawley rat at 10 mg/kg, po", "assay_type": "ADME, organism-based", "parameters": "dose 10 mg/kg, route oral", "conditions": "plasma"}, "[20]": {"test": "Half life in Sprague-Dawley rat at 2 mg/kg, iv", "assay_type": "ADME, organism-based", "parameters": "dose 2 mg/kg, route intravenous", "conditions": "in vivo"}, "[21]": {"test": "Half life in Beagle dog at 1 mg/kg, iv", "assay_type": "ADME, organism-based, Canis lupus familiaris", "parameters": "dose 1 mg/kg, route intravenous", "conditions": "in vivo"}, "[22]": {"test": "Bioavailability in Wistar albino rat", "assay_type": "ADME, organism-based", "conditions": "in vivo"}}, "data": [{"smiles": "CC(C)(C)NC(=O)CN1CCC(CNC(=O)c2cc(Cl)cc(Cl)c2)CC1", "values": [{"measurement": "pKa", "setting": "[1]", "value": 7.6}]}, {"smiles": "CC(C)(C)CCN1CC[C@@H](CNC(=O)c2cc(Cl)cc(Cl)c2)[C@H](F)C1", "note": "(relative stereo)", "values": [{"measurement": "pKa", "setting": "[1]", "value": 6.7}]}, {"smiles": "CC(C)(C)CCN1CC[C@H](CNC(=O)c2cc(Cl)cc(Cl)c2)[C@H](F)C1", "values": [{"measurement": "Cmax", "setting": "[2]", "value": 432, "unit": "nM"}, {"measurement": "Cmax", "setting": "[3]", "value": 1180, "unit": "nM"}, {"measurement": "bioavailability", "setting": "[4]", "value": 30, "unit": "%"}, {"measurement": "Kp at 9 h", "setting": "[5]", "value": 0.14}, {"measurement": "clearance", "setting": "[6]", "value": 9.6, "unit": "mL/min/kg"}, {"measurement": "bioavailability", "setting": "[7]", "value": 18, "unit": "%"}, {"measurement": "clearance", "setting": "[8]", "value": 9.1, "unit": "mL/min/kg"}, {"measurement": "half-life", "setting": "[9]", "value": 276, "unit": "min"}, {"measurement": "bioavailability", "setting": "[10]", "value": 67, "unit": "%"}, {"measurement": "AUC", "setting": "[11]", "value": 9.5, "unit": "µM·h"}, {"measurement": "AUC", "setting": "[12]", "value": 0.19, "unit": "µM·h"}, {"measurement": "AUC", "setting": "[13]", "value": 0.01, "unit": "µM·h"}, {"measurement": "Kp at 9 h", "setting": "[14]", "value": 9}, {"measurement": "AUC", "setting": "[15]", "value": 2.4, "unit": "µM·h"}, {"measurement": "clearance", "setting": "[16]", "value": 41, "unit": "mL/min/kg"}, {"measurement": "Cmax", "setting": "[17]", "value": 184, "unit": "nM"}, {"measurement": "Cmax", "setting": "[18]", "value": 33, "unit": "nM"}, {"measurement": "pKa", "setting": "[1]", "value": 7.9}, {"measurement": "AUC", "setting": "[19]", "value": 3.1, "unit": "µM·h"}, {"measurement": "half-life", "setting": "[20]", "value": 294, "unit": "min"}, {"measurement": "half-life", "setting": "[21]", "value": 648, "unit": "min"}]}, {"smiles": "CC(C)(C)CCN1CCC(CNC(=O)c2cc(Cl)cc(Cl)c2)CC1", "values": [{"measurement": "bioavailability", "setting": "[22]", "value": 100, "unit": "%"}, {"measurement": "pKa", "setting": "[1]", "value": 8.7}]}, {"smiles": "CC1(C)C[C@@H](CN2CCC(F)(CNC(=O)c3cc(Cl)cc(Cl)c3)CC2)CCO1", "values": [{"measurement": "pKa", "setting": "[1]", "value": 7.9}]}, {"smiles": "CC(C)(C)C(O)CN1CCC(CNC(=O)c2cc(Cl)cc(Cl)c2)CC1", "note": "(stereo not drawn)", "values": [{"measurement": "pKa", "setting": "[1]", "value": 9.2}]}, {"smiles": "CC(C)(C)C(=O)CN1CCC(CNC(=O)c2cc(Cl)cc(Cl)c2)CC1", "values": [{"measurement": "pKa", "setting": "[1]", "value": 8}]}]}
